In ChEMBL document CHEMBL5316295, “Systematic Design of Adenosine Analogs as Inhibitors of a Clostridioides difficile-Specific DNA Adenine Methyltransferase Required for Normal Sporulation and Persistence” (J Med Chem, 2023):
Active and inactive are the calls of the source. No cut-off for these calls is given here.

Key:
[1] = system: Clostridioides difficile; assay: (§1) Inhibition of Clostridioides difficile-specific DNA adenine methyltransferase mediated methylation using 5'-CGA TTC AAA AAG TCC CAA G-3' and 3'-GCT AAG TTT TTC AGG GTT C-5' as substrate and SAM as cosubstrate at 1 to 10 uM preincubated for 5 mins followed by substrate and cosubstrate addition and measured after 3 mins by MTase glo assay; settings: dose 1-10 µM, time 8.0 min
[2] = as §1, with “PDB 7RFM” for “mediated methylation”, “cosubstrate” for “cosubstrate at 1 to 10 uM”, “MTase-Glo” for “MTase glo”
How it was run: (§2)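 Then 2.5 μM 19-bp dsDNA and 40 μM SAM were added, 3 min at ~22 °C, TFA quench (0.1%). Luminescent SAH readout against a serially diluted SAH standard curve; IC50 and Hill slope reported.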

[3] = Binding affinity to Clostridioides difficile-specific DNA adenine methyltransferase PDB 7RFM by MicroCal PEAQ ITC analysis
How it was run: (§3)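 CamA (pXC2184 construct) in 325 mM NaCl, 20 mM Tris–HCl pH 7.5, 0.5 mM TCEP, 10% DMSO at 25 °C; 200–900 μM compound titrated into 20–60 μM protein (0.2 μL initial injection then 18 × 2 μL; reverse titration for poorly soluble compounds). Data fitted to a one-site model with offset subtracted to obtain K_D.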

[4] = Binding affinity to Clostridioides difficile-specific DNA adenine methyltransferase PDB 8CXS by MicroCal PEAQ ITC analysis
How it was run: (§4)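 Test compound (200–900 μM) titrated into CamA (20–60 μM) at 25 °C in 325 mM NaCl, 20 mM Tris–HCl pH 7.5, 0.5 mM TCEP, 10% DMSO; 0.2 μL initial plus 18 × 2 μL injections. Reverse titration used for poorly soluble compounds. Data fitted to a one-site model with offset subtracted; K_D, ΔH, −TΔS and ΔG derived from the fit.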

[5] = Binding affinity to Clostridioides difficile-specific DNA adenine methyltransferase by MicroCal PEAQ-ITC instrument analysis
[6] = as §1, with “cosubstrate” for “cosubstrate at 1 to 10 uM”
[7] = as §1, with “PDB 8CXS” for “mediated methylation”, “cosubstrate” for “cosubstrate at 1 to 10 uM”, “MTase-Glo” for “MTase glo”
How it was run: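 Reaction started with 2.5 μM dsDNA and 40 μM SAM (final), run 3 min, then quenched with 0.1% TFA. SAH measured by MTase-Glo luminescence against an SAH standard curve.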

[8] = Binding affinity to Clostridioides difficile-specific DNA adenine methyltransferase PDB 7RFL by MicroCal PEAQ ITC analysis; how it was run: as §3
[9] = system: Clostridioides difficile; assay: as §1, with “methyltransferase” for “methyltransferase mediated methylation”, “50” for “1 to 10”, “MTase-Glo” for “MTase glo”; settings: time 8.0 min
[10] = as §1, with “PDB 7RFL” for “mediated methylation”, “cosubstrate” for “cosubstrate at 1 to 10 uM”, “MTase-Glo” for “MTase glo”; how it was run: as §2
[11] = Binding affinity to Clostridioides difficile-specific DNA adenine methyltransferase PDB 7RFK by MicroCal PEAQ ITC analysis; how it was run: as §3
[12] = as §1, with “PDB 7RFK” for “mediated methylation”, “cosubstrate” for “cosubstrate at 1 to 10 uM”, “MTase-Glo” for “MTase glo”; how it was run: as §2
[13] = biological target: mRNA (2'-O-methyladenosine-N(6)-)-methyltransferase (Homo sapiens) (UniProt Q9H4Z3); assay: Inhibition of human PCIF1 using m7GpppAmG as substrate and SAM as cosubstrate at 10 uM incubated for 15 mins
How it was run: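 Enzyme 0.1 μM with 5 μM RNA, 30 μM SAM and 10 μM inhibitor at ~22 °C in 50 mM Tris–HCl pH 7.5, 100 mM NaCl, 1 mM DTT, 0.25% DMSO. PCIF1 run 15 min with capped RNA; MettL5-Trm112 run 1 h with ssRNA.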

[14] = system: Caulobacter vibrioides; assay: Inhibition of Caulobacter vibrioides CcrM using 5'-CGA TTC AAA AAG TCC CAA G-3' and 3'-GCT AAG TTT TTC AGG GTT C-5' as substrate and SAM as cosubstrate at 10 uM incubated for 5 mins
How it was run: (§5)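 Conditions were enzyme 0.1 μM, DNA 5 μM, SAM 30 μM, inhibitor 10 μM, at ~22 °C in 50 mM Tris–HCl pH 7.5, 100 mM NaCl, 1 mM DTT, 0.25% DMSO, run 5 min. Substrate and SAM levels were above K_M.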

[15] = biological target: DNMT3A-DNMT3L (Mus musculus) (UniProt O88508+Q9CWR8); assay: Inhibition of mouse DNMT3A/DNMT3L using 5'-G CATGCGTTCTAATTAGAAUGCATG-3' and 3'-GTA CGS AAG ATT AAT CTT GCG TAC G-5' as substrate and SAM as cosubstrate at 10 uM incubated for 1 hr; type: protein-complex assay
How it was run: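 Dnmt3a-3L (0.5 μM) with 5 μM dsDNA, 25 μM SAM and 10 μM inhibitor in 20 mM Tris pH 7.5, 40 mM NaCl, 4 mM DTT, 20% glycerol, run 1 h at 37 °C.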

[16] = biological target: T1, DNA adenine methylase (Escherichia coli K-12) (UniProt P0AEE8); assay: Inhibition of Escherichia coli Dam using 5'-CCG CGG ATC CTG CT-3' and 3'-GGC GCC TAG GAC GA-5' as substrate and SAM as cosubstrate at 10 uM incubated for 5 mins; how it was run: as §5
T1 sequence (whole entry): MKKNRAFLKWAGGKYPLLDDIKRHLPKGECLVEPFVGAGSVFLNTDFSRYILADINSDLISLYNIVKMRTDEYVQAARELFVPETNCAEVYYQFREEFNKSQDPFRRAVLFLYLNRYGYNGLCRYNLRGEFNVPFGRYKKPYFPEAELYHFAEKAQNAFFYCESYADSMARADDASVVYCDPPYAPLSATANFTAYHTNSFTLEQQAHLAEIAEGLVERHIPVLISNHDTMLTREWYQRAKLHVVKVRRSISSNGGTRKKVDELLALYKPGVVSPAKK

[17] = Binding affinity to Clostridioides difficile-specific DNA adenine methyltransferase by MicroCal PEAQ ITC analysis; how it was run: as §4
[18] = biological target: Protein arginine N-methyltransferase 1 (Homo sapiens) (UniProt Q99873); assay: Inhibition of PRMT1 (unknown origin) using histone H4 as substrate and 3H-SAM as cosubstrate at 10 uM pretreated with compound for 20 mins in presence of histone H4 followed by cosubstrate addition and measured after 1 hr; settings: time 80.0 min
How it was run: (§6)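 Enzymes (DOT1L 1 nM; EZH2, G9a, PRMT1 5 nM) mixed with substrate (0.05 mg/mL oligonucleosomes for DOT1L; 0.05 mg/mL core histone for EZH2; 5 μM H3 1–21 peptide for G9a; 5 μM H4 for PRMT1). Compound (10 μM) added for 20 min at room temperature, then 1 μM ³H-SAM for 1 h at 30 °C; filter-paper read-out. Triplicates, mean ± SD.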

[19] = biological target: Histone-lysine N-methyltransferase, H3 lysine-79 specific (Homo sapiens) (UniProt Q8TEK3); assay: (§7) Inhibition of human DOT1L using oligonucleosome as substrate and 3H-SAM as cosubstrate at 10 uM pretreated with compound for 20 mins in presence of oligonucleosome followed by cosubstrate addition and measured after 1 hr; settings: time 80.0 min; how it was run: as §6
[20] = biological target: T2, Histone-lysine N-methyltransferase EHMT2 (Homo sapiens) (UniProt Q96KQ7); assay: as §7, with “G9a (913 to 1193 residues) expressed in Escherichia coli BL21 (DE3)-gold cells” for “DOT1L”, “histone H3 (1 to 21 residues)” for “oligonucleosome”; settings: time 80.0 min; how it was run: as §6
T2 sequence (whole entry): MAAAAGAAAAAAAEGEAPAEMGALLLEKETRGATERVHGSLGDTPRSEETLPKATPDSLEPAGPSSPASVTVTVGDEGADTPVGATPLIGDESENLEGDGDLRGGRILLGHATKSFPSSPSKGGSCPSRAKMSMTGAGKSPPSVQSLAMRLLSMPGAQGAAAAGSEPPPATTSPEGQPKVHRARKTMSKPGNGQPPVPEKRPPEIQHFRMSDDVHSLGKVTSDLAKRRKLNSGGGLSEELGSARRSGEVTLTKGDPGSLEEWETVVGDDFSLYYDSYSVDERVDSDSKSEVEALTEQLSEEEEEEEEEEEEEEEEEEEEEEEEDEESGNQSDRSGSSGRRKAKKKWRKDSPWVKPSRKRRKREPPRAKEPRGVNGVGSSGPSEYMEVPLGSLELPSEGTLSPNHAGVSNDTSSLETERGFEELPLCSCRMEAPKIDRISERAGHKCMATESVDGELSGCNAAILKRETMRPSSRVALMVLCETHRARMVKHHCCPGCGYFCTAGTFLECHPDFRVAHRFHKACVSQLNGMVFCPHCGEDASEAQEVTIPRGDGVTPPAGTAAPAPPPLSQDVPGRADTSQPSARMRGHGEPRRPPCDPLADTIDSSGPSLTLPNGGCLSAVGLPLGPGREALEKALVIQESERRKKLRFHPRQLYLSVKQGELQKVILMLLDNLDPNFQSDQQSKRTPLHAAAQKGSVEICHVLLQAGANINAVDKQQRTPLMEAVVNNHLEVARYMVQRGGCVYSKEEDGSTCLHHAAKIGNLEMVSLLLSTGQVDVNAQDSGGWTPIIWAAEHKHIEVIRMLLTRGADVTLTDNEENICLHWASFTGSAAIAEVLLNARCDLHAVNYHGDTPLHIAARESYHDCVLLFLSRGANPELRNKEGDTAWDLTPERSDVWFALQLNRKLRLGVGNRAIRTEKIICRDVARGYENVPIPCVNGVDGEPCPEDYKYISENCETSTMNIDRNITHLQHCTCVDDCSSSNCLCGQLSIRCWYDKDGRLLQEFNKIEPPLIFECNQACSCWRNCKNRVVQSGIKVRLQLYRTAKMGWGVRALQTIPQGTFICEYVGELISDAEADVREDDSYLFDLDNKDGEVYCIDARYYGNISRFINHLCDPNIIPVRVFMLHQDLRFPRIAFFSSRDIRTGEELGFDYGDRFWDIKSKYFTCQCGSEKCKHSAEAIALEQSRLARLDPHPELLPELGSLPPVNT

[21] = system: Clostridioides difficile; assay: Binding affinity to Clostridioides difficile-specific DNA adenine methyltransferase assessed as change in enthalpy by MicroCal PEAQ-ITC instrument analysis; how it was run: as §4

Chain of mRNA (2'-O-methyladenosine-N(6)-)-methyltransferase (Homo sapiens) (Q9H4Z3 whole entry): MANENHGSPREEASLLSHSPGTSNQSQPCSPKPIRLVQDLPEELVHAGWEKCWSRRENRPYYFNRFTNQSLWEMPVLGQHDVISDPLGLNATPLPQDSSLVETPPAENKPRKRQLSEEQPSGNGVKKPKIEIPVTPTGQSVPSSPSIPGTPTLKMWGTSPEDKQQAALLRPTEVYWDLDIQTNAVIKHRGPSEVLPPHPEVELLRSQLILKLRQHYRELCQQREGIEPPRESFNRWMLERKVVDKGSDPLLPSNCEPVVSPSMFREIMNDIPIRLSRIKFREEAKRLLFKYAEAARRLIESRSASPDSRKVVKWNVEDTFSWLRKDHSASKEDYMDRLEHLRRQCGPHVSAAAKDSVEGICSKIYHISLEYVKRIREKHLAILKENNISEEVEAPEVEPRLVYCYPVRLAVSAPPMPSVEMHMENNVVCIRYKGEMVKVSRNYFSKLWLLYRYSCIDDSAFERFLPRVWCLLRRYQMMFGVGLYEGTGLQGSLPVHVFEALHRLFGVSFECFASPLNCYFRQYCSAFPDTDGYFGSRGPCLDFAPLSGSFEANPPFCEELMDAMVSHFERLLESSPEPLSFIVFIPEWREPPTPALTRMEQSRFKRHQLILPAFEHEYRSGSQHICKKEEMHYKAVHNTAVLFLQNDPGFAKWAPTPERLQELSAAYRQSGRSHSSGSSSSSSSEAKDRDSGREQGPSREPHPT
Chain of DNMT3A-DNMT3L (Mus musculus) (Q9CWR8 whole entry, looked up, other chains not shown): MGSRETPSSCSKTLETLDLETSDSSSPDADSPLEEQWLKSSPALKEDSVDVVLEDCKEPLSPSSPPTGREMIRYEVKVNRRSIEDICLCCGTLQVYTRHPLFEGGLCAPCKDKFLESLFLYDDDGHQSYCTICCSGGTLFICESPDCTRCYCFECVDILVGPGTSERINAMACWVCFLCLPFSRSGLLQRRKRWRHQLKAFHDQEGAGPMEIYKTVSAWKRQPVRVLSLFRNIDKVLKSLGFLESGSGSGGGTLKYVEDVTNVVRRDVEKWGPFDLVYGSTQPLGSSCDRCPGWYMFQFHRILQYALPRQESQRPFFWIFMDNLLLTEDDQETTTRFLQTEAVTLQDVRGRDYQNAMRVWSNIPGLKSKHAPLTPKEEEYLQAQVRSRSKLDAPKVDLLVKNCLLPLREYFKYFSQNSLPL
Chain of Protein arginine N-methyltransferase 1 (Homo sapiens) (Q99873 whole entry, looked up): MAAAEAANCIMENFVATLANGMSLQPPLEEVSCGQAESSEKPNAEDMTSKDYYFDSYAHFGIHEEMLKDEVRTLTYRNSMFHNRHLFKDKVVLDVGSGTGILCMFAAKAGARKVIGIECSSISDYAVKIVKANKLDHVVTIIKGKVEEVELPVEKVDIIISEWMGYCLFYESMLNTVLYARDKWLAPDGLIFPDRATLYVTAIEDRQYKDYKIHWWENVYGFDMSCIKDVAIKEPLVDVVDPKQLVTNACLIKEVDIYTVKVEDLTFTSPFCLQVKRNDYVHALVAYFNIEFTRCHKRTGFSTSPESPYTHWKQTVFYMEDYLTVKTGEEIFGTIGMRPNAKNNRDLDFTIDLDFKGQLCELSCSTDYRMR
Chain of Histone-lysine N-methyltransferase, H3 lysine-79 specific (Homo sapiens) (Q8TEK3 whole entry, looked up, the tested form may be a part): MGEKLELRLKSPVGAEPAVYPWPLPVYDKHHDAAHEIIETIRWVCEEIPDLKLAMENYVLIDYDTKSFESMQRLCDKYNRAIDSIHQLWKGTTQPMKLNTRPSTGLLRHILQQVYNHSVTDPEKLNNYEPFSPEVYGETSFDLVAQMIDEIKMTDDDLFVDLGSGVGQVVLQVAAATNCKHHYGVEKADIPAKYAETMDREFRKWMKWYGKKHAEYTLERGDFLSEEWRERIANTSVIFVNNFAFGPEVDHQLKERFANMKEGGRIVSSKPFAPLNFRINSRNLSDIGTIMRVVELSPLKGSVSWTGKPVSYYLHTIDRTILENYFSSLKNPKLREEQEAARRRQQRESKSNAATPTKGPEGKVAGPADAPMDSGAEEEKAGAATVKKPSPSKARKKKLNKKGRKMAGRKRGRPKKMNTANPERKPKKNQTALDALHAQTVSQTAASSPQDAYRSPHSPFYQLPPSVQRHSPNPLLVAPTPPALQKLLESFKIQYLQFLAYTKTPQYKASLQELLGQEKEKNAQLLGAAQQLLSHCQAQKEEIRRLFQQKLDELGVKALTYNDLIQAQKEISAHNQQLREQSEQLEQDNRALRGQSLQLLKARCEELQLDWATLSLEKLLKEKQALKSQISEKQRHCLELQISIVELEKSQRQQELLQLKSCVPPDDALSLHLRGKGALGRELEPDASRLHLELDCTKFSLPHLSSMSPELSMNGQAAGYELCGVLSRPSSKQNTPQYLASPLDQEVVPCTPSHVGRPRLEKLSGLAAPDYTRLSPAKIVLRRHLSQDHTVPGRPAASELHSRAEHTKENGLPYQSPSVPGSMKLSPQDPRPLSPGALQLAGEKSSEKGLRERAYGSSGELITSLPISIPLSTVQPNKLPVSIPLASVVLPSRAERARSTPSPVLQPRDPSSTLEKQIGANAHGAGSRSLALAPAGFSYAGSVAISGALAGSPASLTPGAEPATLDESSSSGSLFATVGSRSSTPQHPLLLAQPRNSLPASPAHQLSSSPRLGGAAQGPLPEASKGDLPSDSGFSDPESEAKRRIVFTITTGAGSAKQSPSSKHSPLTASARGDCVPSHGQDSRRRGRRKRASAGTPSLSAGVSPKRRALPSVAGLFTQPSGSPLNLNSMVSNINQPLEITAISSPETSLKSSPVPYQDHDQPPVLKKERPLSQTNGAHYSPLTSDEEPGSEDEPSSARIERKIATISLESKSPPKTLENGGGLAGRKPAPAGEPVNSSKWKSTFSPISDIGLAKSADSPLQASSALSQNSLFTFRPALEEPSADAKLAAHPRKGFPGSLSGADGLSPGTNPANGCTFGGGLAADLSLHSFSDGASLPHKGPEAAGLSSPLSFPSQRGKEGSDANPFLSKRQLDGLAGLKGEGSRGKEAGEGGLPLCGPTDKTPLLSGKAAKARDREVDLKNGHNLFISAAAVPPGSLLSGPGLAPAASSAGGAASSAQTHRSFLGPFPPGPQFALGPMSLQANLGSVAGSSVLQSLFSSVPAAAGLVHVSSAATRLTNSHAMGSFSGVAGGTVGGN

## CC(C)(C)OC(=O)N1CCC2(CCN(c3ncnc4c3ncn4[C@@H]3O[C@H](CO)[C@@H](O)[C@H]3O)CC2)C1
[1]
  inhibition: inactive

## CC(C)N(CCCNC(=O)Nc1ccc(C(C)(C)C)cc1)C[C@H]1O[C@@H](n2ccc3c(N)ncnc32)[C@H](O)[C@@H]1O
[2]
  IC50: 43 µM
[3]
  Kd: 18 µM

## CSC[C@H]1O[C@@H](n2cnc3c(N)ncnc32)[C@H](O)[C@@H]1O [METHYLTHIOADENOSINE]
[4]
  Kd: 10 µM
[5]
  Kd: 11 µM
[6]
  IC50: 18 µM
[7]
  IC50: 18 µM

## OC[C@H]1O[C@@H](n2cnc3c(NCc4ccccc4)ncnc32)[C@H](O)[C@@H]1O [N6-BENZYLADENOSINE]
[5]
  Kd: 13 µM
[6]
  IC50: 15 µM

## OC[C@H]1O[C@@H](n2cnc3c(NCc4ccc(O)cc4)ncnc32)[C@H](O)[C@@H]1O
[5]
  Kd: 5.3 µM
[6]
  IC50: 4.8 µM

## OC[C@H]1O[C@@H](n2cnc3c(NCCCC4CCNCC4)ncnc32)[C@H](O)[C@@H]1O
[6]
  IC50: 3.8 µM

## OC[C@H]1O[C@@H](n2cnc3c(NCCCCc4ccccc4)ncnc32)[C@H](O)[C@@H]1O
[5]
  Kd: 1.6 µM
[6]
  IC50: 1.6 µM

## Nc1ccc(CCNc2ncnc3c2ncn3[C@@H]2O[C@H](CO)[C@@H](O)[C@H]2O)cc1
[5]
  Kd: 18 µM

## OC[C@H]1O[C@@H](n2cnc3c(NCCCc4ccccc4)ncnc32)[C@H](O)[C@@H]1O
[5]
  Kd: 0.5 µM
[6]
  IC50: 0.7 µM

## OC[C@H]1O[C@@H](n2cnc3c(NCCCCCc4ccccc4)ncnc32)[C@H](O)[C@@H]1O
[5]
  Kd: 1.3 µM
[6]
  IC50: 1.3 µM

## CC(C)N(CCCNC(=O)Nc1ccc(C(C)(C)C)cc1)C[C@H]1O[C@@H](n2cc(Br)c3c(N)ncnc32)[C@H](O)[C@@H]1O
[8]
  Kd: 6.3 µM
[9]
  inhibition: Active
[10]
  IC50: 4.7 µM

## Nc1ncnc2c1ncn2[C@@H]1O[C@H](C[C@@H](N)CC[C@H](N)C(=O)O)[C@@H](O)[C@H]1O [SINEFUNGIN]
[11]
  Kd: 23 µM
[12]
  IC50: 24 µM
[13]
  inhibition: Active
[14]
  inhibition: Active
[15]
  inhibition: Active
[16]
  inhibition: Active

## OC[C@H]1O[C@@H](n2cnc3c(N[C@H]4CCc5ccccc54)ncnc32)[C@H](O)[C@@H]1O
[5]
  Kd: 49 µM
[6]
  IC50: 43 µM

## Nc1ncnc2c1ncn2[C@@H]1O[C@H](CO)[C@@H](O)[C@H]1O [ADENOSINE]
[17]
  Kd: > 70 µM

## CC(C)(C)OC(=O)N1CCC(CNc2ncnc3c2ncn3[C@@H]2O[C@H](CO)[C@@H](O)[C@H]2O)CC1
[5]
  Kd: 1.1 µM
[6]
  IC50: 2 µM

## Nc1ccc(CCCNc2ncnc3c2ncn3[C@@H]2O[C@H](CO)[C@@H](O)[C@H]2O)cc1
[5]
  Kd: 1.5 µM
[6]
  IC50: 1.4 µM

## CC(C)(C)OC(=O)NCCC1CCN(c2ncnc3c2ncn3[C@@H]2O[C@H](CO)[C@@H](O)[C@H]2O)CC1
[1]
  inhibition: inactive

## Nc1ncnc2c1ncn2[C@@H]1O[C@H](CSCC[C@H](N)C(=O)O)[C@@H](O)[C@H]1O
[18]
  inhibition: Active
[19]
  inhibition: Active
[20]
  inhibition: Active

## OC[C@H]1O[C@@H](n2cnc3c(NCCc4ccccc4)ncnc32)[C@H](O)[C@@H]1O
[5]
  Kd: 2.9 µM
[6]
  IC50: 2.5 µM

## Nc1ccc(CNc2ncnc3c2ncn3[C@@H]2O[C@H](CO)[C@@H](O)[C@H]2O)cc1
[5]
  Kd: 14 µM
[21]
  deltaH: -12.2 kcal/mol
[6]
  IC50: 10 µM
